Active and inactive are the calls of the source. No cut-off for these calls is given here.
How the values were obtained:
Escherichia coli = experiment: Antibacterial activity against Escherichia coli B74-1 at 1 mg/disk after 24 hrs by disk diffusion assay; format: functional, organism-based
In short: (§1)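 Sterile 6 mm filter-paper disc bearing sample set in the centre of a Petri dish of 15 ml plate count agar. Overlaid with 3 ml soft nutrient agar (nutrient broth + 0.7% agar) seeded with 1% of a 16–18 h culture of the test strain. Read-out is the diameter of the growth-free zone around the disc.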

Salmonella typhimurium = experiment: Antibacterial activity against Salmonella Typhimurium NCIB 10248 at 1 mg/disk after 24 hrs by disk diffusion assay; format: functional, organism-based; conditions: Salmonella enterica subsp. enterica serovar Typhimurium; in short: as §1
Pseudomonas aeruginosa = experiment: Antibacterial activity against Pseudomonas aeruginosa ATCC 10145 at 1 mg/disk after 24 hrs by disk diffusion assay; format: functional, organism-based; in short: as §1
Pseudomonas putida = experiment: Antibacterial activity against Pseudomonas putida T-AQ 18/YF18 at 1 mg/disk after 24 hrs by disk diffusion assay; format: functional, organism-based; in short: as §1
[1] = test system: Geobacillus stearothermophilus; experiment: Antibacterial activity against Bacillus stearothermophilus NCA 1518 after 24 hrs by disk diffusion assay; format: functional, organism-based; in short: as §1
Enterococcus faecalis = experiment: Antibacterial activity against Streptococcus faecalis NCIB 775 after 24 hrs by disk diffusion assay; format: functional, organism-based; in short: as §1
Bacillus cereus [2] = experiment: Bactericidal activity against Bacillus cereus NCIB 3329 at 150 ug/ml by liquid culture assay; format: functional, organism-based
In short: (§2)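 Wells hold brain heart infusion (200 µl) plus 50 µl inoculum at 10³–10⁵ cfu/ml, with dicranin added as the sodium salt in water (10–200 μg/ml tested). Cultures are incubated at the strain's optimal growth temperature. Duplicate 100 µl samples are taken at 0, 2, 4, 6, 8 and 24 h, diluted in tryptone salt to 10–500 bacteria/plate, plated on plate count agar, and colonies counted after 24 h.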

Bacillus cereus [3] = experiment: Bactericidal activity against Bacillus cereus NCIB 3329 at 100 ug/ml upto 4 hrs by liquid culture assay; format: functional, organism-based; in short: as §2
Bacillus cereus [4] = experiment: Bactericidal activity against Bacillus cereus NCIB 3329 at 50 ug/ml by liquid culture assay; format: functional, organism-based; in short: as §2
Bacillus cereus [5] = experiment: Bactericidal activity against Bacillus cereus NCIB 3329 at 10 ug/ml by liquid culture assay; format: functional, organism-based; in short: as §2
[6] = test system: Geobacillus stearothermophilus; experiment: Bactericidal activity against sBacillus stearothermophilus NCA 1518 at 200 ug/ml by liquid culture assay; format: functional, organism-based; in short: as §2
[7] = test system: Geobacillus stearothermophilus; experiment: Bactericidal activity against Bacillus stearothermophilus NCA 1518 at 50 to 150 ug/ml upto 4 hrs by liquid culture assay; format: functional, organism-based; in short: as §2
[8] = test system: Geobacillus stearothermophilus; experiment: Bacteriostatic activity against Bacillus stearothermophilus NCA 1518 at 50 to 150 ug/ml after 4 hrs by liquid culture assay; format: functional, organism-based; in short: as §2
[9] = test system: Geobacillus stearothermophilus; experiment: Antibacterial activity against Bacillus stearothermophilus NCA 1518 at 1000 ug/disk after 24 hrs by disk diffusion assay; format: functional; conditions: read-out: Diameter of inhibition zone; in short: as §1
[10] = test system: Geobacillus stearothermophilus; experiment: Antibacterial activity against Bacillus stearothermophilus NCA 1518 at 500 ug/disk after 24 hrs by disk diffusion assay; format: functional; conditions: read-out: Diameter of inhibition zone; in short: as §1
[11] = test system: Geobacillus stearothermophilus; experiment: Antibacterial activity against Bacillus stearothermophilus NCA 1518 at 250 ug/disk after 24 hrs by disk diffusion assay; format: functional; conditions: read-out: Diameter of inhibition zone; in short: as §1
[12] = test system: Geobacillus stearothermophilus; experiment: Antibacterial activity against Bacillus stearothermophilus NCA 1518 at 125 ug/disk after 24 hrs by disk diffusion assay; format: functional; conditions: read-out: Diameter of inhibition zone; in short: as §1
[13] = test system: Geobacillus stearothermophilus; experiment: Antibacterial activity against Bacillus stearothermophilus NCA 1518 at 100 ug/disk after 24 hrs by disk diffusion assay; format: functional; conditions: read-out: Diameter of inhibition zone; in short: as §1
[14] = test system: Geobacillus stearothermophilus; experiment: Antibacterial activity against Bacillus stearothermophilus NCA 1518 at 75 ug/disk after 24 hrs by disk diffusion assay; format: functional; conditions: read-out: Diameter of inhibition zone; in short: as §1
[15] = test system: Geobacillus stearothermophilus; experiment: Antibacterial activity against Bacillus stearothermophilus NCA 1518 at 50 ug/disk after 24 hrs by disk diffusion assay; format: functional; conditions: read-out: Diameter of inhibition zone; in short: as §1
[16] = test system: Geobacillus stearothermophilus; experiment: Antibacterial activity against Bacillus stearothermophilus NCA 1518 at 25 ug/disk after 24 hrs by disk diffusion assay; format: functional; conditions: read-out: Diameter of inhibition zone; in short: as §1
[17] = test system: Geobacillus stearothermophilus; experiment: Antibacterial activity against Bacillus stearothermophilus NCA 1518 at 10 ug/disk after 24 hrs by disk diffusion assay; format: functional; conditions: read-out: Diameter of inhibition zone; in short: as §1
Bacillus cereus [18] = experiment: Antibacterial activity against Bacillus cereus NCIB 3329 at 1000 ug/disk after 24 hrs by disk diffusion assay; format: functional; conditions: read-out: Diameter of inhibition zone; in short: as §1
Bacillus cereus [19] = experiment: Antibacterial activity against Bacillus cereus NCIB 3329 at 500 ug/disk after 24 hrs by disk diffusion assay; format: functional; conditions: read-out: Diameter of inhibition zone; in short: as §1
Bacillus cereus [20] = experiment: Antibacterial activity against Bacillus cereus NCIB 3329 at 250 ug/disk after 24 hrs by disk diffusion assay; format: functional; conditions: read-out: Diameter of inhibition zone; in short: as §1
Bacillus cereus [21] = experiment: Antibacterial activity against Bacillus cereus NCIB 3329 at 125 ug/disk after 24 hrs by disk diffusion assay; format: functional; conditions: read-out: Diameter of inhibition zone; in short: as §1

In the case of `CC/C=C\C/C=C\C/C=C\CC#CCCCCC(=O)O` [DICRANIN], the Activity (Escherichia coli) was “inactive”, the Activity (Salmonella typhimurium) was “inactive” and the Activity (Pseudomonas aeruginosa) was “inactive”. The Activity (Pseudomonas putida) was “inactive”, the Activity [1] was “Active” and the Activity (Enterococcus faecalis) was “Active”. For the same compound, the Activity (Bacillus cereus [2]) was “Active”, the Activity (Bacillus cereus [3]) was “Active” and the Activity (Bacillus cereus [4]) was “Active”. The Activity (Bacillus cereus [5]) was “inactive”, the Activity [6] was “Active” and the Activity [7] was “Active”. The Activity [8] was “Active”, the zone of inhibition at 1000 µg/disc [9] was 35 mm and the zone of inhibition at 500 µg/disc [10] was 32 mm. For the same compound, the zone of inhibition at 250 µg/disc [11] was 26 mm, the zone of inhibition at 125 µg/disc [12] was 17 mm and the zone of inhibition at 100 µg/disc [13] was 16 mm. It also gave a zone of inhibition at 75 µg/disc [14] of 14 mm, a zone of inhibition at 50 µg/disc [15] of 11 mm and a zone of inhibition at 25 µg/disc [16] of 9 mm. For the same compound, the zone of inhibition at 10 µg/disc [17] was 0 mm, the zone of inhibition at 1000 µg/disc (Bacillus cereus [18]) was 25 mm and the zone of inhibition at 500 µg/disc (Bacillus cereus [19]) was 22 mm. The zone of inhibition at 250 µg/disc (Bacillus cereus [20]) was 19 mm and the zone of inhibition at 125 µg/disc (Bacillus cereus [21]) was 16 mm.

From ChEMBL document CHEMBL1148178, “Dicranin, an antimicrobial and 15-lipoxygenase inhibitor from the moss Dicranum scoparium” (1993)
